In ChEMBL document CHEMBL1154265, “Alkaloids from the leaves of Daphniphyllum subverticillatum” (J Nat Prod, 2009):
Active and inactive are the calls of the source. The rule behind the calls is not given here.

Key:
HMEC = assay: Cytotoxicity against human HMEC cells after 72 hrs by sulforhodamine B assay; type: cell-based; settings: for Activity: human, hmec
Outline: (§1)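 SRB staining on A-549, BEL-7402 and HMEC (human microvascular endothelial) cells, run to earlier published protocols, with pseudolaric acid B as the positive control; IC50 values reported.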

A549 = assay: Cytotoxicity against human A549 cells after 72 hrs by sulforhodamine B assay; type: functional, cell-based; outline: as §1
Bel-7402 = assay: Cytotoxicity against human Bel7402 cells after 72 hrs by sulforhodamine B assay; type: functional, cell-based; outline: as §1
HL-60 = assay: Cytotoxicity against human HL60 cells after 72 hrs by MTT assay; type: functional, cell-based
Outline: (§2)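 MTT read-out on HL-60 and P-388 cells, run to earlier published protocols, with pseudolaric acid B as the positive control; IC50 values reported.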

P388 = assay: Cytotoxicity against mouse P388 cells after 72 hrs by MTT assay; type: functional, cell-based; outline: as §2

Compound	Activity (HMEC)	Activity (A549)	Activity (Bel-7402)	Activity (HL-60)	Activity (P388)	IC50 (HMEC; Homo sapiens, HMEC)	IC50 (Bel-7402; Bel-7402, 72 h)	IC50 (HL-60; HL-60, 72 h)	IC50 (P388; P388, 72 h)
CC[C@@]1(O)CC[C@@]2(CO1)[C@H]1CCC3=C4[C@H](C[C@@H]3O)[C@H](C(=O)OC)C[C@@]42CN(C)C1	Non-toxic	inactive	inactive	inactive	inactive				
COC(=O)CC[C@]12C3=CCC[C@@H]3CC[C@@H]3C=N[C@@H]1[C@@H](C(C)C)CC[C@@]32C [DAPHNEZOMINE L METHYL ESTER]	Non-toxic	inactive	inactive	inactive	inactive				
CC(=O)O[C@@H]1CC[C@@]2(C)O[C@@H](O)[C@@]1(C)C2CC[C@@]12[C@@H]3NC4C(CC[C@@]45CCC[C@H]51)[C@]2(C)CC[C@@H]3C(C)C (stereo not given in full) [DAPHNILONGERIDINE]		inactive				2.7 µM	9.7 µM	9.5 µM	2.4 µM
CC(C)[C@H]1CC[C@@]2(C)[C@@H]3C[C@@H](O)[C@]45CCC[C@H]4[C@@]2(CCC(=O)[C@]2(C)CO[C@]4(C)CCC2O4)[C@@H]1N5C3 [HYDROXYCODAPHNIPHYLLINE]	Non-toxic	inactive	inactive	inactive	inactive				
COC(=O)[C@@H]1C[C@@]23C(=O)[C@@H]4C[C@H]5N(C[C@@H](CCC6=C2[C@@H]1CC6)[C@]53COC(C)=O)C[C@H]4C [SUBDAPHNIDINE A]	Non-toxic	inactive	inactive	inactive	inactive				
